Screening results (PubChem)
This is one part of a sample in which hits are shown more often than they occur.
HSF1 inhib: HSF1 inhibition. 0.77% of 300,000 active. activity change, negative = inhibition, % at 7.5 µM (by protocol). NIH3T3-HGL HSE-luciferase, MG132-induced, luminescence 8 h; stronger effect = lower value;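 active means more than half of replicate wells show activity change below -50%, luminescence cut by over half; inconclusive means some wells, but at most half, below -50%; inactive means no replicate well below -50%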;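 further: luciferase reports HSF-1 transcriptional activity via heat shock element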
Hsp70 activator: Hsp70 transcriptional activation, primary screen | HeLa Hsp70 promoter luciferase reporter, luminescence; scaled: vehicle 0, proteasome-inhibitor control 100% | AID 1203 | 0.04% of 200,000 active | activation, % at 10 µM;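 active means activation above the mean across all tested compounds plus 3 SD, cutoff set per campaign, cut at about 5.5% in these data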
HSF-1 act: increases HSF-1 driven luciferase reporter signal | 1.7% of 300,000 active | NIH3T3-HGL HSF-1 luciferase reporter, MG132, 8 h; 100% = twice DMSO control signal | activation, % at 9 µM;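 active means mean replicate activation of at least 50% with a set share of replicates each reaching 50%; inconclusive means only one of those two conditions met; inactive means mean below 50% and too few replicates reaching it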
T cruzi repl: T. cruzi replication inhibition | 1.4% of 300,000 active | T. cruzi beta-gal in NIH3T3, luminescence, 90 h | inhibition, % (no concentration beside the values) | AID 1885;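 active means mean inhibition across valid replicates above about 55%, limit read from the data; inconclusive means mean below that limit but half or more replicates reach it; inactive means mean below it, under half of replicates reach it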;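 further: signal also drops with host cell toxicity which is not excluded here; higher percent means less beta-gal luminescence so fewer parasites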
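compound dosing = single 50 nL compound addition per well in DMSO | material = NIH/3T3 host cells with β-galactosidase reporter T. cruzi | input = 5,000 host fibroblasts per well | timing = ≥90 h infection period, 3 h prior cell attachment | read-out basis = percent inhibition of parasite-derived β-gal signal | detection = GalScreen β-gal luminescence, detergent lysis, 60 min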
Lmaj promast: Leishmania major promastigote growth inhibition; Leishmania major promastigotes, resazurin fluorescence viability; inhibition, % at 10 µM; 9% of 200,000 active; AID 1063; in the data active means inhibition above about 50%;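 further: promastigotes grown with compound for 44 hours at 28 °C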
Numbers stand for hits; – = inactive; ? = inconclusive; · = no result given.

SMILES | HSF1 inhib | Hsp70 activator | HSF-1 act | T cruzi repl | Lmaj promast
O=C(CCC(=O)c1ccc(F)cc1)Nc1cc(Cl)cc(Cl)c1 | – | – | 57.8 | – | –
CN(/N=C\c1ccc(O)c(O)c1)c1nc(-c2ccccc2)cc(-c2ccccc2)n1 | – | – | – | – | 100
Nc1nc(F)nc2c1ncn2[C@@H]1O[C@H](CO)[C@@H](O)[C@H]1O | -56 | · | – | – | ·
CC(C)CCNC(=O)c1cc(S(=O)(=O)N2CCc3ccccc32)cn1C | – | · | – | – | ·
CCc1[nH]nc2c1C(C(C)C)C(C#N)=C(N)O2 (configuration not stated) | – | · | – | – | ·
COc1cccc(C(=O)NC2CC3CCCC(C2)N3Cc2ccc(C)cc2)c1 (configuration not stated) | – | · | – | – | ·
Cc1ccc(NC(=O)CN(C)C(=O)CSc2nnc(C(F)(F)F)n2C)cc1 | – | – | – | – | –
Cc1ccc(CN=c2c([N+](=O)[O-])nn(-c3cccc(C)c3)n2O)cc1 | – | – | – | – | –
O=C(/C=C/Nc1ccc(F)cc1)c1ccc(Br)cc1 | – | – | 65 | – | –
OC(CCCN1CCC(O)(c2ccc(Cl)cc2)CC1)c1ccc(F)cc1 (configuration not stated) | – | – | – | – | 96
N#Cc1c(N2C(=O)c3ccc(C(=O)O)cc3C2=O)sc2c1CCCC2 | – | · | – | – | ·
Cc1cccc(OC(C)C(=O)N2CCCN(C)CC2)c1C (configuration not stated) | – | · | – | – | ·
CCCc1cc(-c2nc(N)ncc2-c2ccc3c(c2)OCCCO3)c(O)cc1OC | – | – | – | 58.0 | –
CC(C)(CNc1ccc(S(=O)(=O)C(F)(F)F)cc1[N+](=O)[O-])N1CCOCC1 | – | · | – | 55 | ·
CC(C)CCNC(=O)c1ccc(Cn2c(=S)[nH]c3ccccc3c2=O)cc1 | – | · | – | – | ·
O=C(NC1CC2CCCC(C1)N2C(=O)Nc1ccccc1Cl)C1CC1 (configuration not stated) | – | · | – | – | ·
FC(F)(F)c1ccccc1CNCc1ccc2c(c1)OCO2 | – | · | – | – | ·
O=C(NCc1ccccc1)C1CC(=O)N(c2ccc(OCC(=O)N3CCOCC3)cc2)C1 (configuration not stated) | – | · | – | – | ·
COc1cccc(N=c2oc3ccccc3cc2-c2nc3ccccc3[nH]2)c1 | – | – | 71 | – | –
Cc1sc(N)nc1-c1ccc(Oc2ccccc2)cc1 | – | · | – | – | ·
O=C(NCc1nc2ccccc2[nH]1)C1=C[C@@H](c2ccc(Br)cc2)C[C@@H](OCc2ccc(CO)cc2)O1 | – | – | – | – | 78.0
O=C(c1cn(-c2ccccc2)nc1-c1ccc(Cl)cc1)N1CCOCC1 | – | – | – | – | –
Cc1c(/C=N/NC(=O)c2cccnc2)c2ccccn2c1C(=O)c1ccc(F)cc1 | – | – | – | – | 53.1
Cc1sc2nc(CN3CCCC3)nc(Cl)c2c1C | – | – | – | – | 86
CS(=O)(=O)c1ncc(Cl)c(C(=O)Nc2ccc3ccccc3c2)n1 | -93 | – | – | – | –
SMILES | HSF1 inhib | Hsp70 activator | HSF-1 act | T cruzi repl | Lmaj promast
CCN(CC)CCN(C(=O)C1=COCCO1)c1nc2ccc(C)cc2s1 | – | · | 53.2 | 58.9 | ·
O=C(N/N=C/c1ccc2c(c1)OCO2)c1ccc2ccccc2n1 | – | – | – | – | 78
COc1cc(SC)ccc1C(=O)Nc1ccncc1 | – | – | – | – | –
NC(=NCCc1c[nH]c2ccccc12)NC(=O)c1ccc(Cl)cc1 | – | – | – | – | 59.9
COc1ccc(Cn2c(=O)[nH]c3cc(C(=O)NC4CCCC4)ccc3c2=O)cc1 | – | – | – | – | –
COc1ccccc1C1=NN(C(=S)Nc2ccccc2)C(c2ccco2)C1 (configuration not stated) | – | – | 52 | – | –
Nc1cccc2c1C(=O)N(C(=O)/C=C/c1cccc(Br)c1)C2=O | – | · | 106.5 | – | ·
CC(=O)C1=C(O)C(=O)N(c2ccccn2)C1c1ccc(C)cc1 (configuration not stated) | – | · | – | – | ·
c1cncc(Nc2nc(-c3cccs3)cs2)c1 | – | – | – | – | –
C/C(=N\Nc1ccc([N+](=O)[O-])cc1)c1cccc(N)c1 | – | – | – | – | 61.2
Cc1ccc(C(=O)NCCCN2CCOCC2)cc1Cl | – | · | – | – | ·
COc1cc(-c2nc3ccccn3c2NCc2ccccc2)ccc1SC1CCCCC1 | – | · | – | 61 | ·
COC(=O)c1ccc(CNCC(O)COc2ccc(-c3ccccc3)cc2)cc1 (configuration not stated) | – | · | – | – | ·
COc1cc(/C=N/N(c2ccccc2)c2ccccc2)ccc1O | – | · | – | – | ·
CC1CCCCN1CCCNC(=O)c1cc(Br)c(Br)[nH]1 (configuration not stated) | – | – | – | – | 92.7
Cc1ccccc1NC(=O)Cc1nc(COC(=O)c2ccc(Cl)nc2)cs1 | – | · | – | – | ·
Cc1c(Cl)c(C(=O)NNC(=S)Nc2ccccc2)nn1C | – | – | – | – | –
CC(=O)CC(=O)Nc1ncccn1 | – | – | – | – | –
O=C(Nc1nc2ccccc2[nH]1)c1ccccc1OC(F)F | – | · | 60.3 | – | ·
CCCCN(CC)S(=O)(=O)c1ccc(C(=O)Nc2nnc(-c3ccccc3Cl)o2)cc1 | – | – | – | – | 99
CCCCn1c(N)c(N(Cc2ccccc2OC)C(=O)c2sccc2C)c(=O)[nH]c1=O | – | · | – | – | ·
Cn1nnc(-c2ccc(OCc3ccccc3F)cc2)n1 | – | – | 56 | – | –
CC1CCc2nc(NC(=O)CSc3nc4ccccc4o3)sc2C1 (configuration not stated) | -59 | – | – | – | –
CN1CCN(NC(=S)Nc2ccc(OC(F)F)cc2)CC1 | – | – | – | – | –
COc1ccccc1NS(=O)(=O)c1cccc(NC(=O)NC2CCCCC2)c1 | – | – | – | – | 98.8
SMILES | HSF1 inhib | Hsp70 activator | HSF-1 act | T cruzi repl | Lmaj promast
CCN(CC)S(=O)(=O)c1ccc(N2CCOCC2)c(NC(=O)c2cc3ccccc3oc2=O)c1 | – | · | 68.5 | – | ·
COc1cc(/C=C2\SC(N3CCc4ccccc4C3)=NC2=O)cc(OC)c1OC | – | – | – | – | 54.2
CCN(CC)S(=O)(=O)c1ccc(NC(=O)CO/N=C(\N)c2ccccc2)cc1 | – | · | – | – | ·
Cc1cccc2sc(NC(=O)C3CC3)nc12 | – | · | – | – | ·
COc1ccccc1NC(=O)C1CCCN(c2cnccn2)C1 (configuration not stated) | – | · | – | – | ·
O=C(NCCNC(=O)c1cc(Cl)ccc1Cl)c1ccco1 | – | · | – | – | ·
O=C(c1cc(COc2cccc(C(F)(F)F)c2)on1)N1C[C@@H]2CCC[C@H]1C2 | – | · | – | – | ·
CC(C)c1ccc(N(CC(=O)NCC2CCCO2)C(=O)Cn2nnc(-c3cccs3)n2)cc1 (configuration not stated) | – | – | – | – | –
O=C1C2=C(Nc3ccccc3SC2c2ccco2)c2ccccc21 (configuration not stated) | – | – | – | – | 99
CC(=O)N1N=C(c2ccc(C)cc2)OC1c1ccc(Br)cc1 (configuration not stated) | – | – | 57 | – | –
COc1ccc(NC(=O)NC2CCCCCCC2)cc1 | – | · | – | – | ·
